We go through 14 molecules from ChEMBL document CHEMBL1759986, “Selective α-glucosidase substrates and inhibitors containing short aromatic peptidyl moieties” (Bioorg Med Chem Lett, 2011).

Data set [1] concerns Salivary alpha-amylase (Homo sapiens). As to the kind of experiment: Inhibition of human salivary alpha-amylase assessed as formation of p-nitrophenol.
The target in data set [2] is T1, Pancreatic alpha-amylase (Sus scrofa) (UniProt P00690).
T1 sequence (whole entry): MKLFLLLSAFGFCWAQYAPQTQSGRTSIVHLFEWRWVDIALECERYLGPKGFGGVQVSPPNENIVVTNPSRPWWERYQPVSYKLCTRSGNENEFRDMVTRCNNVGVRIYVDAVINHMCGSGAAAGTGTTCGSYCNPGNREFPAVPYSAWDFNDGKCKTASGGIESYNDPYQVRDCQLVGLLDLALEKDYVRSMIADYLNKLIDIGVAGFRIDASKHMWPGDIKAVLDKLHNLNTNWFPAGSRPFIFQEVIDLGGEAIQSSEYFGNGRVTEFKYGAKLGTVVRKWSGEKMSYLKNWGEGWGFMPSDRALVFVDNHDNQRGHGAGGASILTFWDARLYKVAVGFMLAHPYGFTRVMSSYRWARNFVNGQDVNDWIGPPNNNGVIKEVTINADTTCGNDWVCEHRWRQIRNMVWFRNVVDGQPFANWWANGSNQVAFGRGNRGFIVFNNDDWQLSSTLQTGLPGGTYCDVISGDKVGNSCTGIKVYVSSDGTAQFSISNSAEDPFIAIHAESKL
As to the kind of experiment: Inhibition of pig alpha-amylase assessed as formation of p-nitrophenol. A digest of the protocol:
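Screening used each α-amylase with an equimolar mixture of the peptidyl substrate and p-nitrophenyl-α-D-pentaoside. The read-out was the rate of p-nitrophenol formation compared with the chromogenic substrate alone. Each data point was triplicated and averaged.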

In data set [3] the target is T2, Alpha-glucosidase (Geobacillus stearothermophilus, UniProt P94451).
T2 sequence (P94451 whole entry): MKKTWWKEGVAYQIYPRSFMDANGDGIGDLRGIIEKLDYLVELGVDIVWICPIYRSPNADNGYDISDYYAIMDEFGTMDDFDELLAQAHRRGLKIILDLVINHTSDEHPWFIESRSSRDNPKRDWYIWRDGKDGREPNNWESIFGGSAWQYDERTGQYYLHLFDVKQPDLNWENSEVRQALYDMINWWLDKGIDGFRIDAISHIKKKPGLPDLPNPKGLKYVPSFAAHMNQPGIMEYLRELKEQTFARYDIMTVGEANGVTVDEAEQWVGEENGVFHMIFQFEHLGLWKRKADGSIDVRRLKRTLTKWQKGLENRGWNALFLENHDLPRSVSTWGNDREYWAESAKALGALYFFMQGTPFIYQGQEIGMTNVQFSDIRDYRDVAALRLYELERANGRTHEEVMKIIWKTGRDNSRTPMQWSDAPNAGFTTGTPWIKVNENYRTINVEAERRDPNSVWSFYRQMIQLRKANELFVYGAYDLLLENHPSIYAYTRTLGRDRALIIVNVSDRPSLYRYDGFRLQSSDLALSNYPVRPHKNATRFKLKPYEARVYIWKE
As to the kind of experiment: Competitive inhibition of Bacillus stearothermophilus alpha-glucosidase assessed as production of chromogenic p-Nitrphenol measured after 3 mins by HPLC and Michaelis-Menten equation. A digest of the protocol:
(§1)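 The chromogenic substrate was p-nitrophenyl-α-D-glucopyranoside, with p-nitrophenol formation monitored. Ki was calculated from a Dixon plot. Each measurement was triplicated and averaged.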

Data set [4] in a line: Competitive inhibition of rice alpha-glucosidase assessed as production of chromogenic p-Nitrphenol measured after 3 mins by HPLC and Michaelis-Menten equation. Also noted: species or system Oryza sativa. A digest of the protocol: as §1
Substrate in data set [5]: O=[N+]([O-])c1ccc(O[C@H]2O[C@H](CO)[C@@H](O)[C@H](O)[C@H]2O)cc1
In words: Ratio of Kcat to Km for Bacillus stearothermophilus alpha-glucosidase assessed as production of chromogenic p-Nitrphenol. To be noted: Geobacillus stearothermophilus. An outline of the steps: (§2)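 Alpha-glucosidase from Bacillus stearothermophillus was incubated with the substrate. Km was obtained by Michaelis–Menten kinetics. Vmax, kcat and kcat/Km were reported alongside Km. Each value was measured in triplicate and averaged.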

Substrate in data set [6]: CC(=O)Nc1ccc(O[C@H]2O[C@H](CO)[C@@H](O)[C@H](O)[C@H]2O)cc1
As to the kind of experiment: Ratio of Kcat to Km for Bacillus stearothermophilus alpha-glucosidase assessed as production of chromogenic p-acetaminophenyl. The following applies: Geobacillus stearothermophilus. An outline of the steps: as §2

Substrate in data set [7]: NC(=O)[C@H](Cc1ccc(O)cc1)NC(=O)[C@H](Cc1c[nH]c2ccccc12)NC(=O)CCC(=O)Nc1ccc(O[C@H]2O[C@H](CO)[C@@H](O)[C@H](O)[C@H]2O)cc1
As to the kind of experiment: Activity at Bacillus stearothermophilus alpha-glucosidase assessed as production of chromogenic Sp-WY measured after 3 mins by HPLC Michaelis-Menten equation. To be noted: Geobacillus stearothermophilus. An outline of the steps:
as §2

Substrate in data set [8]: CC(=O)Nc1ccc(O[C@H]2O[C@H](CO)[C@@H](O)[C@H](O)[C@H]2O)cc1
As to the kind of experiment: Activity at Bacillus stearothermophilus alpha-glucosidase assessed as production of chromogenic p-acetaminophenyl measured after 3 mins by HPLC Michaelis-Menten equation. To be noted: Geobacillus stearothermophilus. A digest of the protocol:
as §2

Substrate in data set [9]: NC(=O)[C@H](Cc1ccc(O)cc1)NC(=O)[C@H](Cc1c[nH]c2ccccc12)NC(=O)CCC(=O)Nc1ccc(O[C@H]2O[C@H](CO)[C@@H](O)[C@H](O)[C@H]2O)cc1
As to the kind of experiment: Ratio of Kcat to Km for Bacillus stearothermophilus alpha-glucosidase assessed as production of chromogenic Sp-WY. To be noted: Geobacillus stearothermophilus. An outline of the steps:
as §2

Substrate in data set [10]: O=[N+]([O-])c1ccc(O[C@H]2O[C@H](CO)[C@@H](O)[C@H](O)[C@H]2O)cc1
As to the kind of experiment: Activity at Bacillus stearothermophilus alpha-glucosidase assessed as production of chromogenic p-Nitrphenol measured after 3 mins by HPLC and Michaelis-Menten equation. To be noted: Geobacillus stearothermophilus. A digest of the protocol:
as §2

Active and inactive are the calls of the source. No cut-off for these calls is given here.

In the case of `NC(=O)[C@H](Cc1ccccc1)NC(=O)[C@H](Cc1ccc(O)cc1)NC(=O)CCC(=O)Nc1ccc(O[C@H]2O[C@H](CO)[C@@H](O[C@H]3O[C@H](CO)[C@@H](O[C@H]4O[C@H](CO)[C@@H](O[C@H]5O[C@H](CO)[C@@H](O[C@H]6O[C@H](CO)[C@@H](O)[C@H](O)[C@H]6O)[C@H](O)[C@H]5O)[C@H](O)[C@H]4O)[C@H](O)[C@H]3O)[C@H](O)[C@H]2O)cc1`, the inhibition result in data set [1] and in [2] was “inactive” in each case.
For the molecule `NC(=O)[C@H](Cc1ccc(O)cc1)NC(=O)[C@H](Cc1c[nH]c2ccccc12)NC(=O)CCC(=O)Nc1ccc(O[C@H]2O[C@H](CO)[C@@H](O[C@H]3O[C@H](CO)[C@@H](O[C@H]4O[C@H](CO)[C@@H](O[C@H]5O[C@H](CO)[C@@H](O[C@H]6O[C@H](CO)[C@@H](O)[C@H](O)[C@H]6O)[C@H](O)[C@H]5O)[C@H](O)[C@H]4O)[C@H](O)[C@H]3O)[C@H](O)[C@H]2O)cc1`, the inhibition result in data set [1] and in data set [2] was “inactive” in each case.
For the molecule `NC(=O)[C@H](Cc1ccccc1)NC(=O)[C@H](Cc1c[nH]c2ccccc12)NC(=O)CCC(=O)Nc1ccc(O[C@H]2O[C@H](CO)[C@@H](O[C@H]3O[C@H](CO)[C@@H](O[C@H]4O[C@H](CO)[C@@H](O[C@H]5O[C@H](CO)[C@@H](O[C@H]6O[C@H](CO)[C@@H](O)[C@H](O)[C@H]6O)[C@H](O)[C@H]5O)[C@H](O)[C@H]4O)[C@H](O)[C@H]3O)[C@H](O)[C@H]2O)cc1`, the inhibition entry in data set [1] and in data set [2] was “inactive” in each case.
For `NC(=O)[C@H](Cc1ccc(O)cc1)NC(=O)[C@H](Cc1c[nH]c2ccccc12)NC(=O)CCC(=O)Nc1ccc(O)cc1`, in [3], the Ki is 1400 µM.
Turning to `NC(=O)[C@H](Cc1c[nH]c2ccccc12)NC(=O)[C@H](Cc1c[nH]c2ccccc12)NC(=O)CCC(=O)Nc1ccc(O[C@H]2O[C@H](CO)[C@@H](O[C@H]3O[C@H](CO)[C@@H](O[C@H]4O[C@H](CO)[C@@H](O[C@H]5O[C@H](CO)[C@@H](O[C@H]6O[C@H](CO)[C@@H](O)[C@H](O)[C@H]6O)[C@H](O)[C@H]5O)[C@H](O)[C@H]4O)[C@H](O)[C@H]3O)[C@H](O)[C@H]2O)cc1`, the inhibition result in data set [1] and in data set [2] was “inactive” each time.
With `NC(=O)[C@H](Cc1ccc(O)cc1)NC(=O)[C@H](Cc1c[nH]c2ccccc12)NC(=O)CCC(=O)Nc1ccc(O[C@@H]2O[C@H](CO)[C@@H](O)[C@H](O)[C@H]2O)cc1`, the Ki in data set [3] came to 110 µM.
As for `NC(=O)[C@H](Cc1c[nH]c2ccccc12)NC(=O)[C@H](Cc1ccccc1)NC(=O)CCC(=O)Nc1ccc(O[C@H]2O[C@H](CO)[C@@H](O[C@H]3O[C@H](CO)[C@@H](O[C@H]4O[C@H](CO)[C@@H](O[C@H]5O[C@H](CO)[C@@H](O[C@H]6O[C@H](CO)[C@@H](O)[C@H](O)[C@H]6O)[C@H](O)[C@H]5O)[C@H](O)[C@H]4O)[C@H](O)[C@H]3O)[C@H](O)[C@H]2O)cc1`, the inhibition entry in data set [1] and in data set [2] was “inactive” throughout.
Regarding `NC(=O)[C@H](Cc1ccc(O)cc1)NC(=O)[C@H](Cc1ccccc1)NC(=O)CCC(=O)Nc1ccc(O[C@H]2O[C@H](CO)[C@@H](O[C@H]3O[C@H](CO)[C@@H](O[C@H]4O[C@H](CO)[C@@H](O[C@H]5O[C@H](CO)[C@@H](O[C@H]6O[C@H](CO)[C@@H](O)[C@H](O)[C@H]6O)[C@H](O)[C@H]5O)[C@H](O)[C@H]4O)[C@H](O)[C@H]3O)[C@H](O)[C@H]2O)cc1`, the inhibition entry in [1] and in data set [2] was “inactive” each time.
Take `NC(=O)[C@H](Cc1c[nH]c2ccccc12)NC(=O)[C@H](Cc1ccc(O)cc1)NC(=O)CCC(=O)Nc1ccc(O[C@H]2O[C@H](CO)[C@@H](O[C@H]3O[C@H](CO)[C@@H](O[C@H]4O[C@H](CO)[C@@H](O[C@H]5O[C@H](CO)[C@@H](O[C@H]6O[C@H](CO)[C@@H](O)[C@H](O)[C@H]6O)[C@H](O)[C@H]5O)[C@H](O)[C@H]4O)[C@H](O)[C@H]3O)[C@H](O)[C@H]2O)cc1`: the inhibition entry in [1] and in [2] was “inactive” each time.
`O=[N+]([O-])c1ccc(O[C@H]2O[C@H](CO)[C@@H](O[C@H]3O[C@H](CO)[C@@H](O[C@H]4O[C@H](CO)[C@@H](O[C@H]5O[C@H](CO)[C@@H](O[C@H]6O[C@H](CO)[C@@H](O)[C@H](O)[C@H]6O)[C@H](O)[C@H]5O)[C@H](O)[C@H]4O)[C@H](O)[C@H]3O)[C@H](O)[C@H]2O)cc1`: the inhibition result in [1] and in [2] was “inactive” throughout.
For `NC(=O)[C@H](Cc1ccc(O)cc1)NC(=O)[C@H](Cc1ccc(O)cc1)NC(=O)CCC(=O)Nc1ccc(O[C@H]2O[C@H](CO)[C@@H](O[C@H]3O[C@H](CO)[C@@H](O[C@H]4O[C@H](CO)[C@@H](O[C@H]5O[C@H](CO)[C@@H](O[C@H]6O[C@H](CO)[C@@H](O)[C@H](O)[C@H]6O)[C@H](O)[C@H]5O)[C@H](O)[C@H]4O)[C@H](O)[C@H]3O)[C@H](O)[C@H]2O)cc1`, the inhibition entry in data set [1] and in [2] was “inactive” in each case.
Regarding `C[C@H]1O[C@H](O[C@H]2[C@H](O)[C@@H](O)[C@@H](O[C@H]3[C@H](O)[C@@H](O)C(O)O[C@@H]3CO)O[C@@H]2CO)[C@H](O)[C@@H](O)[C@@H]1N[C@H]1C=C(CO)[C@@H](O)[C@H](O)[C@H]1O` (stereo not given in full) [ACARBOSE], in [4], the Ki is 4.2 µM.
For `NC(=O)[C@H](Cc1ccccc1)NC(=O)[C@H](Cc1ccccc1)NC(=O)CCC(=O)Nc1ccc(O[C@H]2O[C@H](CO)[C@@H](O[C@H]3O[C@H](CO)[C@@H](O[C@H]4O[C@H](CO)[C@@H](O[C@H]5O[C@H](CO)[C@@H](O[C@H]6O[C@H](CO)[C@@H](O)[C@H](O)[C@H]6O)[C@H](O)[C@H]5O)[C@H](O)[C@H]4O)[C@H](O)[C@H]3O)[C@H](O)[C@H]2O)cc1`, the inhibition entry in [1] and in data set [2] was “inactive” in each case.

B1: Alpha-glucosidase (Geobacillus stearothermophilus), P94451 (protein)
chain: MKKTWWKEGVAYQIYPRSFMDANGDGIGDLRGIIEKLDYLVELGVDIVWICPIYRSPNADNGYDISDYYAIMDEFGTMDDFDELLAQAHRRGLKIILDLVINHTSDEHPWFIESRSSRDNPKRDWYIWRDGKDGREPNNWESIFGGSAWQYDERTGQYYLHLFDVKQPDLNWENSEVRQALYDMINWWLDKGIDGFRIDAISHIKKKPGLPDLPNPKGLKYVPSFAAHMNQPGIMEYLRELKEQTFARYDIMTVGEANGVTVDEAEQWVGEENGVFHMIFQFEHLGLWKRKADGSIDVRRLKRTLTKWQKGLENRGWNALFLENHDLPRSVSTWGNDREYWAESAKALGALYFFMQGTPFIYQGQEIGMTNVQFSDIRDYRDVAALRLYELERANGRTHEEVMKIIWKTGRDNSRTPMQWSDAPNAGFTTGTPWIKVNENYRTINVEAERRDPNSVWSFYRQMIQLRKANELFVYGAYDLLLENHPSIYAYTRTLGRDRALIIVNVSDRPSLYRYDGFRLQSSDLALSNYPVRPHKNATRFKLKPYEARVYIWKE
As for B1, the kcat/Km came out at 7600 M⁻¹ s⁻¹ in [5], 400 M⁻¹ s⁻¹ in data set [6] and 10000 M⁻¹ s⁻¹ in [9]. For the same molecule, the results for the Km in data set [7], in data set [8] and in [10] were 13 µM, 1900 µM and 1200 µM, respectively. Further, the Vmax is 0.00025 µM/s in data set [7], 0.0015 µM/s in data set [8] and 0.019 µM/s in data set [10]. Further, the figures for the kcat in data set [7], in data set [8] and in [10] were 0.13 s⁻¹, 0.76 s⁻¹ and 9.5 s⁻¹, respectively.
